Reference: ChEMBL document CHEMBL3352814, “Design, synthesis and biological evaluation of biphenylamide derivatives as Hsp90 C-terminal inhibitors” (Eur J Med Chem, 2015)
Activity calls are given as the source filed them. The rule behind the calls is not given here.

Assays:
[1] = target: T1, Heat shock protein HSP90 (Homo sapiens) (UniProt P07900+P08238); test: Inhibition of HSP90 in human MCF7 cells assessed as induction of Her2 protein degradation at 0.5 times antiproliferative IC50 level after 24 hrs by Western blotting method; type: cell-based
Summary of the method: (§1)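 MCF-7 cells, grown as for proliferation, treated 24 h with compound in DMSO (1% final). Geldanamycin 0.5 μM and DMSO served as controls. Lysis in cold RIPA with 1 mM PMSF, 2 mM orthovanadate and protease inhibitors, 1 h on ice, then cleared at 14000g, 10 min, 4 °C. BCA protein assay; 20 μg protein run reducing, blotted to nitrocellulose, probed with client antibodies, HRP chemiluminescence. High and low doses were 5-fold and 0.5-fold the antiproliferative value.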

[2] = target: T1, Heat shock protein HSP90 (Homo sapiens); test: Inhibition of HSP90 in human MCF7 cells assessed as induction of Raf protein degradation at 0.5 times antiproliferative IC50 level after 24 hrs by Western blotting method; type: cell-based; summary of the method: as §1
[3] = Antiproliferative activity against human SKBR3 cells after 72 hrs by MTS/PMS assay; type: functional, cell-based; conditions: SK-BR-3, 72 h
Summary of the method: (§2)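 Cells kept in 1:1 Advanced DMEM/F12 with non-essential amino acids, 2 mM L-glutamine, penicillin/streptomycin and 10% FBS at 37 °C, 5% CO2. Seeded 2000 cells/well, attached overnight, then given compound at varying concentrations in DMSO (1% final) for 72 h. Viable cells read by MTS/PMS. Normalised to 1% DMSO wells as 100% proliferation. IC50 from separate experiments run in triplicate.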

[4] = system: MCF7; test: Antiproliferative activity against human MCF7 cells after 72 hrs by MTS/PMS assay; type: functional, cell-based; conditions: MCF7, 72 h; summary of the method: as §2
[5] = target: T1, Heat shock protein HSP90 (Homo sapiens); test: Inhibition of HSP90 in human MCF7 cells assessed as induction of Akt protein degradation at 0.5 times antiproliferative IC50 level after 24 hrs by Western blotting method; type: cell-based; summary of the method: as §1
[6] = target: T1, Heat shock protein HSP90 (Homo sapiens); test: Inhibition of HSP90 in human MCF7 cells assessed as induction of Akt protein degradation at 0.5 to 5 times antiproliferative IC50 level after 24 hrs by Western blotting method; type: cell-based; summary of the method: as §1
[7] = target: T1, Heat shock protein HSP90 (Homo sapiens); test: Inhibition of HSP90 in human MCF7 cells assessed as induction of Raf protein degradation at 0.5 to 5 times antiproliferative IC50 level after 24 hrs by Western blotting method; type: cell-based; summary of the method: as §1
[8] = target: T1, Heat shock protein HSP90 (Homo sapiens); test: Inhibition of HSP90 in human MCF7 cells assessed as induction of Her2 protein degradation at 0.5 to 5 times antiproliferative IC50 level after 24 hrs by Western blotting method; type: cell-based; summary of the method: as §1
[9] = target: T1, Heat shock protein HSP90 (Homo sapiens); test: Inhibition of HSP90 in human MCF7 cells assessed as induction of Akt protein degradation at 0.1 to 5 uM after 24 hrs by Western blotting method; type: cell-based; summary of the method: as §1
[10] = target: T1, Heat shock protein HSP90 (Homo sapiens); test: Inhibition of HSP90 in human MCF7 cells assessed as induction of Raf protein degradation at 0.1 to 5 uM after 24 hrs by Western blotting method; type: cell-based; summary of the method: as §1
[11] = target: T1, Heat shock protein HSP90 (Homo sapiens); test: Inhibition of HSP90 in human MCF7 cells assessed as induction of Her2 protein degradation at 0.1 to 5 uM after 24 hrs by Western blotting method; type: cell-based; summary of the method: as §1

| SMILES | inhibition [1] | inhibition [2] | IC50 [4] | inhibition [5] | inhibition [6] | inhibition [7] | inhibition [8] | inhibition [9] | inhibition [10] | inhibition [11] | IC50 [3] |
| --- | --- | --- | --- | --- | --- | --- | --- | --- | --- | --- | --- |
| COc1cccc(-c2cc(C(=O)Nc3cccc(-c4cccc(OC5CCN(C)CC5)c4)c3)ccc2OC)c1 | Active | Active | 2000 nM | Active |  |  |  |  |  |  | 1620 nM |
| COc1cccc(-c2cc(C(=O)Nc3ccc(-c4ccc(OC5CCN(C)CC5)cc4)cc3)ccc2OC)c1 | Active | Active | 710 nM | Active |  |  |  |  |  |  | 470 nM |
| CC(C)=CCc1cc(C(=O)Nc2ccc(-c3ccc(OC4CCN(C)CC4)cc3)cc2)ccc1O | Active | Active | 1850 nM | Active |  |  |  |  |  |  | 2270 nM |
| CC(C)=CCc1cc(C(=O)Nc2cccc(-c3cccc(OC4CCN(C)CC4)c3)c2)ccc1O | Active | Active | 1170 nM | Active |  |  |  |  |  |  | 2790 nM |
| COc1ccc(C(=O)Nc2ccc(-c3ccc(OC4CCN(C)CC4)cc3)cc2)cc1-c1ccccc1 | Active | Active | 840 nM | Active |  |  |  |  |  |  | 510 nM |
| COc1ccc(C(=O)Nc2ccc(-c3ccc(OC4CCN(C)CC4)cc3)cc2)cc1 |  |  | 650 nM |  | Active | Active | Active |  |  |  | 490 nM |

More lines, in order of falling IC50 [4], values ahead:

| inhibition [1] | inhibition [2] | IC50 [4] | inhibition [5] | inhibition [6] | inhibition [7] | inhibition [8] | inhibition [9] | inhibition [10] | inhibition [11] | SMILES | IC50 [3] |
| --- | --- | --- | --- | --- | --- | --- | --- | --- | --- | --- | --- |
| Active | Active | 640 nM | Active |  |  |  | Dose-dependent effect | Dose-dependent effect | Dose-dependent effect | COc1ccc(C(=O)Nc2ccc(-c3ccc(OC4CCN(C)CC4)cc3)cc2)cc1-c1ccc(OC(C)=O)cc1 | 140 nM |
|  |  | 580 nM |  | inactive | inactive | inactive |  |  |  | CN1CCC(Oc2ccc(-c3ccc(NC(=O)c4ccc(I)cc4)cc3)cc2)CC1 | 310 nM |
|  |  | 580 nM |  | Active | Active | Active |  |  |  | CN1CCC(Oc2ccc(-c3ccc(NC(=O)c4ccc5ccccc5c4)cc3)cc2)CC1 | 220 nM |
|  |  | 580 nM |  | Active | Active | Active |  |  |  | CN1CCC(Oc2ccc(-c3ccc(NC(=O)c4cc5ccccc5[nH]4)cc3)cc2)CC1 | 640 nM |
|  |  | 490 nM |  | Active | Active | Active |  |  |  | CN1CCC(Oc2ccc(-c3ccc(NC(=O)c4cccc5ccccc45)cc3)cc2)CC1 | 350 nM |
| Active | Active | 320 nM | Active |  |  |  |  |  |  | COc1ccc(C(=O)Nc2ccc(-c3ccc(OC4CCN(C)CC4)cc3)cc2)cc1-c1cccc(Cl)c1 | 330 nM |
